Beta2AR agonist: activates human beta-2 adrenergic receptor causing internalization. actives 0.43% (n = 340,000). Am2.2-beta2AR cells, FAP receptor internalization, flow cytometry. P07550. AID 504454. response, % (concentration not given with the values);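 active = response above a set limit, near 3 SD of response in nonfluorescent compounds, cut at about 42% in these data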
Target sequence (P07550 whole entry, looked up): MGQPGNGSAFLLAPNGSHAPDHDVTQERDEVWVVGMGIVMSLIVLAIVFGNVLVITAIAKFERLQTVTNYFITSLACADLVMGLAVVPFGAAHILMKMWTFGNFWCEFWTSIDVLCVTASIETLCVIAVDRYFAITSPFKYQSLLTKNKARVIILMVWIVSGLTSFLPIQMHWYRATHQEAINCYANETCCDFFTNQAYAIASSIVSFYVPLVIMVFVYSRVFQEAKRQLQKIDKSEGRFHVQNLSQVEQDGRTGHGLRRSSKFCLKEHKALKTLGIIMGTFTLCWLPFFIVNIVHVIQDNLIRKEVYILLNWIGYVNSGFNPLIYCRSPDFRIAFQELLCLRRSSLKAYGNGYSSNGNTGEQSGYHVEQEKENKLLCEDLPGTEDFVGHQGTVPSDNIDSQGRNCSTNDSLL
PfG6PD inh: PfG6PD (Plasmodium falciparum) enzyme inhibition | PfGluPho enzyme, NADPH resazurin-diaphorase fluorescence | inhibition, % at 20 µM | actives 0.78% (n = 350,000);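 active = inhibition reaching at least a set limit at 20 µM in the primary screen, cut at about 59% in these data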
ABHD5 PLIN5 PPI: blocks binding of human ABHD5 to perilipin-5. Q00G26+Q8WTS1. Split G. princeps luciferase complementation, luminescence, 4 h. inhibition, % at 4 µM. actives 0.78% (n = 360,000). AID 602281;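 active = inhibition above the mean inhibition across every tested compound plus 3 SD, cut at about 22% in these data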
MC4R barr agon: agonists of human melanocortin 4 receptor (MC4R) beta-arrestin. P32245. U2OS MC4R beta-arrestin complementation, luminescence; percent of melanotan II response, DMSO zero. activation, % at 8.9 µM. actives 0.98% (n = 360,000). AID 540308;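 active = activation above a per-plate cutoff, the mean activation of sample wells on that plate plus 3 SD, cut at about 8% in these data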
MC4R antagonist: blocks human MC4R cAMP signaling | P32245 | inhibition, % at 6.5 µM | actives 0.48% (n = 360,000) | MC4R-expressing cells, MTII-stimulated cAMP, LANCE TR-FRET;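 active = inhibition above its plate's cutoff, the mean of tested wells on that plate plus 3 SD, cut at about 29% in these data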
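System – human MC4R-expressing U2OS cells · Also added – Melanotan II · Dosing – one concentration, 6.5 µM nominal · Timing – 30-min compound, 1-h challenge, 1-h detection, room temperature · Measured by – Eu-cAMP/anti-cAMP TR-FRET, emission 671 nm · Replicates – singlicate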
MC4R barr ag: human MC4R beta-arrestin agonism confirmation. shares compounds with MC4R barr agon. U2OS MC4R beta-arrestin recruitment, luminescence; scaled DMSO 0%, Melanotan II 100%. actives 31% (n = 2,400). activation, % at 8.9 µM;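 active = mean activation across replicates above the hit cutoff set in the earlier primary screen, cut at about 8% in these data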
MOR DOR agonist: counter-screen for MC4R agonists: agonists of mu-delta opioid heterodimer | U2OS PathHunter beta-arrestin, beta-gal luminescence; percent of deltorphin B response, DMSO zero | AID 602194 | activation, % at 9.2 µM | actives 5.8% (n = 2,400) | shares compounds with MC4R barr agon;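 active = mean activation across replicates exceeds the hit threshold derived in the earlier primary screen, cut at about 18% in these data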
Of the large screens only hits and unclear results are named; the others gave an inactive call (follow-up assays come after a bar, where shown); ! = a repeat was not active. An excerpt weighted towards active compounds, which were near 3% of everything screened.

OCC[C@H]1C[C@@H](O)[C@H](O)[C@]2(OCCc3ccccc32)O1	none
CCOc1ccc(NS(=O)(=O)c2c(C)nc3sc(CC)nn3c2=O)cc1	none
Clc1ccc(/C=C\c2nccc3c2[nH]c2ccccc23)cc1	MC4R barr agon 14.0 | MC4R barr ag inactive | MOR DOR agonist inactive
CC(=O)Nc1ccc(S(=O)(=O)Nc2nc3ccccc3nc2Nc2ccc(N)cc2)cc1	none
O=C(Cc1cccc(NC(=O)C2CCCN(C(=O)C3CCCC3)C2)c1)Nc1cccc(C(=O)N2CCOCC2)c1 (configuration not stated)	none
COc1ccc(C(=O)c2cn(-c3cccc(Br)c3)nc2C(C)=O)cc1	MC4R barr agon 15 | MC4R barr ag inactive | MOR DOR agonist inactive
NC(Cc1ccc(Cl)cc1)c1csc(Nc2ccc(-c3ccccc3)nn2)n1 (configuration not stated)	MC4R barr agon 14.6 (no result: Beta2AR agonist, PfG6PD inh) | MC4R barr ag 33.3 | MOR DOR agonist inactive
COc1cc(/C=N/NC(=O)c2ccccn2)ccc1OC(=O)c1ccccc1Br	MC4R barr agon 12.5 | MC4R barr ag inactive | MOR DOR agonist inactive
CCC(C)c1ccc(OCCn2cc(/C=N/NC(=O)CSc3nnc(C)s3)c3ccccc32)cc1 (configuration not stated)	MC4R barr agon 16 | MC4R barr ag inactive | MOR DOR agonist inactive
COc1ccc(CCN2CC(C(=O)NCC(=O)Nc3ccc(F)c(F)c3)CC2=O)cc1OC (configuration not stated)	none
CC(=O)c1nn(-c2ccc(Br)cc2)cc1C(=O)c1ccccc1	MC4R barr agon 29 | MC4R barr ag inactive | MOR DOR agonist 19
CCC1(c2ccc(Cl)cc2)NC(=O)N(CC(=O)N2CCN(C(=O)c3ccco3)CC2)C1=O (configuration not stated)	none
COc1ccc(OC)c(-c2cc(C(=O)Nc3cc(C)on3)no2)c1	MC4R barr agon 16.6 | MC4R barr ag 10.1 | MOR DOR agonist inactive
O=C1OC(Nc2ccc(F)cc2F)c2ccccc21 (configuration not stated)	none
c1ccc(-c2csc(Nc3nc(N4CCOCC4)nc(N4CCOCC4)n3)n2)cc1	MC4R barr agon 14 | MC4R barr ag 11 | MOR DOR agonist inactive
O=C(COC(=O)c1cc(F)c(F)cc1Cl)NC1CCCCCC1	none (no result: Beta2AR agonist)
CC(=O)c1nn(-c2ccc(Cl)cc2)c(=O)[nH]c1=O	none
CCOC(=O)c1cnc2ccc(OC)cc2c1NCc1ccccc1	none
Cc1c([N+](=O)[O-])cc(C(=O)Nc2ccc(NC(=O)c3ccco3)cc2)cc1[N+](=O)[O-]	MC4R barr agon 10 | MC4R barr ag inactive | MOR DOR agonist inactive
COc1ccc2oc(-c3ccc(C)c(NC(=O)c4ccc(N5CCOCC5)c([N+](=O)[O-])c4)c3)nc2c1	MC4R barr agon 11 | MC4R barr ag inactive | MOR DOR agonist inactive
Cc1ccc(NC(=O)c2csc(-c3ccccc3)c2C)cc1	none
O=Nc1c(O)n(Cc2ccc(Cl)c(Cl)c2)c2ccccc12	MC4R barr agon 10 | MC4R barr ag inactive | MOR DOR agonist inactive
COC(=O)c1c(NC(=O)c2cccc([N+](=O)[O-])c2)sc(C(N)=O)c1C	MC4R barr agon 11.7 | MC4R barr ag inactive | MOR DOR agonist inactive
Oc1cccc(C(=S)N2CCC(Cc3ccccc3)CC2)c1	MC4R barr agon 10 | MC4R barr ag inactive | MOR DOR agonist inactive
Clc1ccc(/C=N/NC2=Nc3cccc4cccc2c34)cc1	MC4R barr agon 16 | MC4R barr ag 22 | MOR DOR agonist inactive
COc1ccc(N(C(=O)Cn2nnc3ccccc32)C(C(=O)NCc2ccco2)c2ccncc2)cc1 (configuration not stated)	none
O=C(CSc1nc2cc3ccccc3cc2[nH]1)Nc1ccc(F)cc1	MC4R barr agon 9.6 | MC4R barr ag inactive | MOR DOR agonist inactive
Cc1cc(C(=O)COC(=O)CNC(=O)c2ccc(Cl)c(Cl)c2)c(C)n1Cc1ccco1	MC4R barr agon 12 | MC4R barr ag inactive | MOR DOR agonist inactive
CCCCNC(=O)c1cc(-c2ccccc2)sc1N	none (no result: Beta2AR agonist, PfG6PD inh, MC4R barr agon, MC4R antagonist)

Compound activity from PubChem.
